ChEMBL document CHEMBL5357047, “The development of thymol-isatin hybrids as broad-spectrum antibacterial agents with potent anti-MRSA activity” (RSC Med Chem, 2024)
In brackets after ≈: the same amount, converted by molar mass. Activity calls are given as the source filed them. The calls are words filed in the database; no cut-off is given here.

Tests used:
[1] = test system: Staphylococcus epidermidis; assay: Antibacterial activity against Staphylococcus epidermidis MTCC 435 assessed as inhibition of bacterial growth at 50 uM measured after 48 hrs by agar well diffusion method; type: functional; details: read-out: IZ
Staphylococcus aureus [2] = assay: Antibacterial activity against Methicillin-resistant Staphylococcus aureus ATCC 33591 assessed as inhibition of bacterial growth at 50 uM measured after 48 hrs by agar well diffusion method; type: functional; details: read-out: IZ
In short: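 Agar well diffusion on Mueller Hinton agar seeded with bacteria at 0.5 McFarland. […] Incubated 48 h at 37 °C aerobically; zone of inhibition diameter (mm) measured. Triplicate.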

Enterococcus faecalis [3] = assay: Antibacterial activity against Enterococcus faecalis MTCC 439 assessed as inhibition of bacterial growth at 50 uM measured after 48 hrs by agar well diffusion method; type: functional; details: read-out: IZ
Klebsiella pneumoniae [4] = assay: Antibacterial activity against Klebsiella pneumoniae MTCC 109 assessed as inhibition of bacterial growth at 50 uM measured after 48 hrs by agar well diffusion method; type: functional; details: read-out: IZ
Escherichia coli [5] = assay: Antibacterial activity against Escherichia coli MTCC 119 assessed as inhibition of bacterial growth at 50 uM measured after 48 hrs by agar well diffusion method; type: functional; details: read-out: IZ
Pseudomonas aeruginosa = assay: Antibacterial activity against Pseudomonas aeruginosa MTCC 424 assessed as inhibition of bacterial growth at 50 uM measured after 48 hrs by agar well diffusion method; type: functional; details: read-out: IZ
Staphylococcus aureus [6] = assay: Antibacterial activity against Methicillin-resistant Staphylococcus aureus ATCC 33591 assessed as inhibition of bacterial growth measured after 48 hrs by broth microdilution method; type: functional
Staphylococcus aureus [7] = assay: Bactericidal activity against Methicillin-resistant Staphylococcus aureus ATCC 33591 assessed as inhibition of bacterial growth measured after 48 hrs by agar plate method; type: functional
In short: (§1)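 MBC: aliquots from microdilution wells without colour change subcultured on drug-free Mueller Hinton agar, 48 h at 37 °C aerobically. MBC is the lowest concentration with no visible growth. Triplicate.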

Klebsiella pneumoniae [8] = details: RBRJ019, dose 50.0 µM, time 48.0 hrs
Klebsiella pneumoniae [9] = details: RBRJ024, dose 50.0 µM, time 48.0 hrs
Staphylococcus aureus [10] = assay: Antibacterial activity against Staphylococcus aureus MTCC 740 assessed as inhibition of bacterial growth at 50 uM measured after 48 hrs by agar well diffusion method; type: functional; details: read-out: IZ
Staphylococcus aureus [11] = assay: Antibacterial activity against clinically isolated Staphylococcus aureus RBRJ010 assessed as inhibition of bacterial growth at 50 uM measured after 48 hrs by agar well diffusion method; type: functional; details: read-out: IZ
Staphylococcus aureus [12] = assay: Antibacterial activity against clinically isolated Methicillin-resistant Staphylococcus aureus assessed as inhibition of bacterial growth at 50 uM measured after 48 hrs by agar well diffusion method; type: functional; details: read-out: IZ
Enterococcus faecalis [13] = assay: Antibacterial activity against clinically isolated Enterococcus faecalis RBRJ015 assessed as inhibition of bacterial growth at 50 uM measured after 48 hrs by agar well diffusion method; type: functional; details: read-out: IZ
Klebsiella pneumoniae [14] = assay: Antibacterial activity against clinically isolated Klebsiella pneumoniae RBRJ019 assessed as inhibition of bacterial growth at 50 uM measured after 48 hrs by agar well diffusion method; type: functional; details: read-out: IZ
Klebsiella pneumoniae [15] = assay: Antibacterial activity against clinically isolated Klebsiella pneumoniae RBRJ024 assessed as inhibition of bacterial growth at 50 uM measured after 48 hrs by agar well diffusion method; type: functional; details: read-out: IZ
Escherichia coli [16] = assay: Antibacterial activity against clinically isolated Escherichia coli RBRJ005 assessed as inhibition of bacterial growth at 50 uM measured after 48 hrs by agar well diffusion method; type: functional; details: read-out: IZ
Escherichia coli [17] = assay: Antibacterial activity against clinically isolated Escherichia coli RBRJ013 assessed as inhibition of bacterial growth at 50 uM measured after 48 hrs by agar well diffusion method; type: functional; details: read-out: IZ
Enterobacter cloacae = assay: Antibacterial activity against clinically isolated Enterobacter cloacae RBRJ017 assessed as inhibition of bacterial growth at 50 uM measured after 48 hrs by agar well diffusion method; type: functional; details: read-out: IZ
Acinetobacter baumannii = assay: Antibacterial activity against clinically isolated Acinetobacter baumannii RBRJ027 assessed as inhibition of bacterial growth at 50 uM measured after 48 hrs by agar well diffusion method; type: functional; details: read-out: IZ
Staphylococcus aureus [18] = assay: Antibacterial activity against Staphylococcus aureus MTCC 740 assessed as inhibition of bacterial growth measured after 48 hrs by broth microdilution method; type: functional
Staphylococcus aureus [19] = assay: Antibacterial activity against clinically isolated Staphylococcus aureus RBRJ010 assessed as inhibition of bacterial growth measured after 48 hrs by broth microdilution method; type: functional
[20] = test system: Staphylococcus epidermidis; assay: Antibacterial activity against Staphylococcus epidermidis MTCC 435 assessed as inhibition of bacterial growth measured after 48 hrs by broth microdilution method; type: functional
Staphylococcus aureus [21] = assay: Antibacterial activity against clinically isolated Methicillin-resistant Staphylococcus aureus assessed as inhibition of bacterial growth measured after 48 hrs by broth microdilution method; type: functional
Staphylococcus aureus [22] = assay: Bactericidal activity against Staphylococcus aureus MTCC 740 assessed as inhibition of bacterial growth measured after 48 hrs by agar plate method; type: functional; in short: as §1
Staphylococcus aureus [23] = assay: Bactericidal activity against clinically isolated Staphylococcus aureus RBRJ010 assessed as inhibition of bacterial growth measured after 48 hrs by agar plate method; type: functional
In short: (§2)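 MBC: 10 μL from wells showing no INT colour change after broth microdilution subcultured on drug-free Mueller Hinton agar, 48 h at 37 °C aerobically; lowest concentration with no visible growth taken as MBC (μM). Triplicate.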

[24] = test system: Staphylococcus epidermidis; assay: Bactericidal activity against Staphylococcus epidermidis MTCC 435 assessed as inhibition of bacterial growth measured after 48 hrs by agar plate method; type: functional; in short: as §2
Staphylococcus aureus [25] = assay: Bactericidal activity against clinically isolated Methicillin-resistant Staphylococcus aureus assessed as inhibition of bacterial growth measured after 48 hrs by agar plate method; type: functional
[26] = Cytotoxicity against mouse L929 cells assessed as reduction in cell viability measured after 72 hrs by MTT assay; type: toxicity, cell-based
In short: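 L929 cells (ATCC) grown in DMEM with 10% FBS and penicillin/streptomycin at 37 °C, 5% CO2; seeded at 5 × 10^3 cells per well and exposed to serial dilutions for 72 h, paclitaxel as positive control. MTT (5 mg mL−1), formazan dissolved in DMSO, absorbance at 490 nm; viability relative to control after blank subtraction; IC50 in μM.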

[27] = Selectivity index, ratio of IC50 for cytotoxicity against mouse L929 cells to MIC for antibacterial activity against clinically isolated Methicillin-resistant Staphylococcus aureus; type: toxicity, cell-based; details: read-out: Selectivity Index

Compound `O=C(O)c1cn(C2CC2)c2cc(N3CCNCC3)c(F)cc2c1=O` [CIPROFLOXACIN] has a zone of inhibition at 50 µM [1] of 17.4 mm, a zone of inhibition at 50 µM (Staphylococcus aureus [2]) of 24.5 mm and a zone of inhibition at 50 µM (Enterococcus faecalis [3]) of 15.9 mm. For the same compound, the zone of inhibition at 50 µM (Klebsiella pneumoniae [4]) was 14.5 mm, the zone of inhibition at 50 µM (Escherichia coli [5]) was 11.2 mm and the zone of inhibition at 50 µM (Pseudomonas aeruginosa) was 24.2 mm. For the same compound, the MIC (Staphylococcus aureus [6]) was 1.9 µM (≈ 0.63 µg/mL), the MBC (Staphylococcus aureus [7]) was 3.9 µM (≈ 1.29 µg/mL) and the IZ (Klebsiella pneumoniae [8]) was “inactive”. The IZ (Klebsiella pneumoniae [9]) was “inactive”.

`Cc1ccc(C(C)C)c(OCc2cn(CCCN3C(=O)C(=O)c4cc(C)ccc43)nn2)c1` showed a zone of inhibition at 50 µM (Staphylococcus aureus [10]) of 26.1 mm, a zone of inhibition at 50 µM (Staphylococcus aureus [11]) of 24.6 mm and a zone of inhibition at 50 µM [1] of 22.2 mm. It also gave a zone of inhibition at 50 µM (Staphylococcus aureus [12]) of 26.7 mm, a zone of inhibition at 50 µM (Staphylococcus aureus [2]) of 24.1 mm and a zone of inhibition at 50 µM (Enterococcus faecalis [3]) of 13.3 mm. For the same compound, the zone of inhibition at 50 µM (Enterococcus faecalis [13]) was 13.4 mm, the zone of inhibition at 50 µM (Klebsiella pneumoniae [4]) was 19.2 mm and the zone of inhibition at 50 µM (Klebsiella pneumoniae [14]) was 18.5 mm. The zone of inhibition at 50 µM (Klebsiella pneumoniae [15]) was 17.2 mm, the zone of inhibition at 50 µM (Escherichia coli [5]) was 16.5 mm and the zone of inhibition at 50 µM (Escherichia coli [16]) was 18.2 mm. It also gave a zone of inhibition at 50 µM (Escherichia coli [17]) of 17.6 mm, a zone of inhibition at 50 µM (Enterobacter cloacae) of 15.4 mm and a zone of inhibition at 50 µM (Acinetobacter baumannii) of 13.1 mm. The zone of inhibition at 50 µM (Pseudomonas aeruginosa) was 19.5 mm, the MIC (Staphylococcus aureus [18]) was 3.9 µM (≈ 1.69 µg/mL) and the MIC (Staphylococcus aureus [19]) was 7.8 µM (≈ 3.37 µg/mL). It also gave an MIC [20] of 15.6 µM (≈ 6.75 µg/mL), an MIC (Staphylococcus aureus [21]) of 3.9 µM (≈ 1.69 µg/mL) and an MIC (Staphylococcus aureus [6]) of 3.9 µM (≈ 1.69 µg/mL). It also gave an MBC (Staphylococcus aureus [22]) of 7.8 µM (≈ 3.37 µg/mL), an MBC (Staphylococcus aureus [23]) of 15.6 µM (≈ 6.75 µg/mL) and an MBC [24] of 31.2 µM (≈ 13.5 µg/mL). The MBC (Staphylococcus aureus [25]) was 7.8 µM (≈ 3.37 µg/mL), the MBC (Staphylococcus aureus [7]) was 7.8 µM (≈ 3.37 µg/mL) and the IC50 at 72 h [26] was 125 µM. The selectivity ratio [27] was 32.
